The values below come from ChEMBL document CHEMBL1124444, “Hydroxyacetophenone-derived antagonists of the peptidoleukotrienes” (1989).

Calls of active or inactive are those of the source. No cut-off for these calls is given here.

For test [1], the system named is Cavia porcellus. The test can be described thus: Compound (50 mg/kg, intraperitoneally) was tested in spontaneously breathing, conscious guinea pigs challenged with aerosolized LTD4 (60-min pretreatment). It is filed as functional.
The species entered for test [2] is Cavia porcellus. The test can be described thus: Percent inhibition of the leukotriene D4 (LTD4)-induced contraction of guinea pig tracheal spirals at 1 uM concentration. In kind it is functional. The note with it: Trachea. In a few lines:
(§1)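 Guinea pig tracheal spirals were split into paired sections in 10 mL baths of modified Krebs at 37 °C, gassed with 95% O₂/5% CO₂, under 2 g resting tension. After 60 min equilibration (washes every 15 min), reproducible contractions to 8 nM LTD₄ or 8 nM LTE₄ were obtained. Compound was added for 10 min, then agonist challenge repeated; percent inhibition is relative to the vehicle-treated paired section.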

Test [3] addresses T1, Cysteinyl leukotriene receptor 1 (Cavia porcellus) (UniProt Q2NNR5).
T1 sequence (whole entry): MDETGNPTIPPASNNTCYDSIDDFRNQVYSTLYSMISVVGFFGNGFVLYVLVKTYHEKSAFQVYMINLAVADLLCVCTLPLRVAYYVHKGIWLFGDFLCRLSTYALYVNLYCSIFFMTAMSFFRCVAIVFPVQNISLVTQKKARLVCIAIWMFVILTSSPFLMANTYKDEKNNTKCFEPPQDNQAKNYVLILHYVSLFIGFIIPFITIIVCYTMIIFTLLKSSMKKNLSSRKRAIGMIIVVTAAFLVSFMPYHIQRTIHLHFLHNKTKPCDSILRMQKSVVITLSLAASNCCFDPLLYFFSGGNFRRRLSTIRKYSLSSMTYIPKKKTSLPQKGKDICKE
The test can be described thus: Dissociation constant (KB) […] was evaluated in vitro in isolated guinea pig tracheal strips.

Test [4] has as its system Cavia porcellus. The test is described as follows: Compound (50 mg/kg, intraperitoneally) was tested in spontaneously breathing, conscious guinea pigs challenged with aerosolized LTD4 (60-min pretreatment); NS means data were not statistically significant. It is filed as functional, organism-based.
For test [5], the species on record is Cavia porcellus. The test can be described thus: Percent inhibition of the leukotriene D4-induced contraction of guinea pig tracheal spirals at 4 uM concentration. In kind it is functional. The note with it: Trachea. A digest of the protocol: as §1
Test [6] relates to Cavia porcellus. The test can be described thus: Compound (50 mg/kg, intraperitoneally) was tested in spontaneously breathing, conscious guinea pigs challenged with aerosolized LTD4 (30-min pretreatment). In kind it is functional.
The species named for test [7] is Cavia porcellus. The test is described as follows: Percent inhibition of the leukotriene E4 (LTE4)-induced contraction of guinea pig tracheal spirals at 0.33 uM concentration. The note with it: Trachea.
The species named for test [8] is Cavia porcellus. The test is described as follows: Percent inhibition of the leukotriene E4 (LTE4)-induced contraction of guinea pig tracheal spirals at 1 uM concentration. The note with it: Trachea.

In general, inhibition refers to the relative decrease from the control value, in per cent. In the case of `CCCc1c(OCc2ccc(C(=O)O)c(Br)c2)ccc(C(C)=O)c1O`, in the test with Cavia porcellus [1], the Protection is on record as 69%. In the test filed under Cavia porcellus [2], this molecule showed an inhibition at 1 µM of 30%. This molecule returned a Kb in test [3] of 170 nM.
Consider `CCCc1c(OCC(O)COc2ccc3c(=O)cc(C(=O)O)oc3c2CCC)ccc(C(C)=O)c1O` (stereo not given) [FPL-55712], for which, in the test with Cavia porcellus [4], the Protection entry was “inactive”. This molecule gave an inhibition at 4 µM in the test listed under Cavia porcellus [5] of 62%. Further, the Protection with Cavia porcellus [6] was 32%.
Turning to `CCCc1c(OCc2cccc(NC(=O)c3ccccc3C(=O)O)c2)ccc(C(C)=O)c1O`, in the test listed under Cavia porcellus [7], testing at 0.33 µM gave an inhibition of 45%. The molecule also had an inhibition at 1 µM in the test listed under Cavia porcellus [8] of 94%. In the test with Cavia porcellus [1], the Protection was found to be 9%. Further, the Kb in test [3] is 160 nM.
